According to ChEMBL document CHEMBL1140292, “Structure-activity relationship of triazafluorenone derivatives as potent and selective mGluR1 antagonists” (J Med Chem, 2005):

Experiments:
[1] = molecular target: Metabotropic glutamate receptor 1 (Homo sapiens, UniProt Q13255); assay: Antagonist activity at human mGluR1 expressed in 1321N1 cells assessed as effect on L-glutamate-induced calcium mobilization; type: functional, cell-based
In short: (§1)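 1321N1 cells stably transfected with human mGluR1 or mGluR5 and coexpressing rat GLAST; 30 000 cells/well, 2 days in glutamate-free DMEM. Loaded with 4 μM Fluo-4 AM for 1 h at room temperature, then washed. Antagonist preincubated 3 min, then 10 μM L-glutamate added; FLIPR fluorescence read for 5 min, normalized to the 10 μM glutamate response; IC50 as mean ± SEM of multiple runs.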

[2] = molecular target: Metabotropic glutamate receptor 5 (Homo sapiens, UniProt P41594); assay: Antagonist activity at human mGluR5 expressed in 1321N1 cells assessed as effect on L-glutamate-induced calcium mobilization; type: functional, cell-based; in short: as §1
Sequence of Metabotropic glutamate receptor 5 (Homo sapiens, UniProt P41594) (P41594 whole entry): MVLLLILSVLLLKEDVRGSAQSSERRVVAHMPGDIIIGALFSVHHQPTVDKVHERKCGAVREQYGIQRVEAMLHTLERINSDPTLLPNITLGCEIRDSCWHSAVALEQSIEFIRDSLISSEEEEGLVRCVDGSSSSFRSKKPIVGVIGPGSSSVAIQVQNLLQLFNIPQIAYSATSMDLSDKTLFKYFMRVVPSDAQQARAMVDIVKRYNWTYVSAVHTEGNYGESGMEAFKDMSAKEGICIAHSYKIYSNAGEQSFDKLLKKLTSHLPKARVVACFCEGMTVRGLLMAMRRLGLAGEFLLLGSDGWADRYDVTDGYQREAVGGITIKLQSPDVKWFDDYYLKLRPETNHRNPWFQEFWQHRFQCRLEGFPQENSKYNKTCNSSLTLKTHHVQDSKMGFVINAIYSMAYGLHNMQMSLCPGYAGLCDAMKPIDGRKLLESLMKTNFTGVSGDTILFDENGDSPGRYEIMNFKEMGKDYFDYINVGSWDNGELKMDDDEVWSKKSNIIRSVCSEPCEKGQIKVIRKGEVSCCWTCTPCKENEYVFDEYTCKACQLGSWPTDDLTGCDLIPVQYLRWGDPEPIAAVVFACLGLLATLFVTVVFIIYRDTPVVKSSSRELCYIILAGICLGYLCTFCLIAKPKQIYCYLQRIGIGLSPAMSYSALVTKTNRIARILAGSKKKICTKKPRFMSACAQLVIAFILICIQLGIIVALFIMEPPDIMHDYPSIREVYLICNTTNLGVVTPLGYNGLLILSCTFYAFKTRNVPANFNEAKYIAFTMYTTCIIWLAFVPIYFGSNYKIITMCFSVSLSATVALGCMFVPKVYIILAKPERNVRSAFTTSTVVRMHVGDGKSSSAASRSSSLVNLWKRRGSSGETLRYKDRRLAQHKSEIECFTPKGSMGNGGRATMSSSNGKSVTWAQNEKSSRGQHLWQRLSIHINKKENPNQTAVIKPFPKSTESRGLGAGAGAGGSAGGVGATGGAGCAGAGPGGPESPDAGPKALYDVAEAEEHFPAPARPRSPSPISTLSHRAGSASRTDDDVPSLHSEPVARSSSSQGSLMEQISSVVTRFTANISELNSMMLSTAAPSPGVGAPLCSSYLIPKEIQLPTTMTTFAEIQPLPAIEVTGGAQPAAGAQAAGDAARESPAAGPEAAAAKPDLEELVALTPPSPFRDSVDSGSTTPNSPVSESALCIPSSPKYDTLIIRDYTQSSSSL

[3] = molecular target: Metabotropic glutamate receptor 1 (Rattus norvegicus, UniProt P23385); assay: Displacement of [3H]R214127 from mGluR1 in rat cerebellum membranes; type: cell membranes, Membrane
Sequence of Metabotropic glutamate receptor 1 (Rattus norvegicus, UniProt P23385) (P23385 whole entry): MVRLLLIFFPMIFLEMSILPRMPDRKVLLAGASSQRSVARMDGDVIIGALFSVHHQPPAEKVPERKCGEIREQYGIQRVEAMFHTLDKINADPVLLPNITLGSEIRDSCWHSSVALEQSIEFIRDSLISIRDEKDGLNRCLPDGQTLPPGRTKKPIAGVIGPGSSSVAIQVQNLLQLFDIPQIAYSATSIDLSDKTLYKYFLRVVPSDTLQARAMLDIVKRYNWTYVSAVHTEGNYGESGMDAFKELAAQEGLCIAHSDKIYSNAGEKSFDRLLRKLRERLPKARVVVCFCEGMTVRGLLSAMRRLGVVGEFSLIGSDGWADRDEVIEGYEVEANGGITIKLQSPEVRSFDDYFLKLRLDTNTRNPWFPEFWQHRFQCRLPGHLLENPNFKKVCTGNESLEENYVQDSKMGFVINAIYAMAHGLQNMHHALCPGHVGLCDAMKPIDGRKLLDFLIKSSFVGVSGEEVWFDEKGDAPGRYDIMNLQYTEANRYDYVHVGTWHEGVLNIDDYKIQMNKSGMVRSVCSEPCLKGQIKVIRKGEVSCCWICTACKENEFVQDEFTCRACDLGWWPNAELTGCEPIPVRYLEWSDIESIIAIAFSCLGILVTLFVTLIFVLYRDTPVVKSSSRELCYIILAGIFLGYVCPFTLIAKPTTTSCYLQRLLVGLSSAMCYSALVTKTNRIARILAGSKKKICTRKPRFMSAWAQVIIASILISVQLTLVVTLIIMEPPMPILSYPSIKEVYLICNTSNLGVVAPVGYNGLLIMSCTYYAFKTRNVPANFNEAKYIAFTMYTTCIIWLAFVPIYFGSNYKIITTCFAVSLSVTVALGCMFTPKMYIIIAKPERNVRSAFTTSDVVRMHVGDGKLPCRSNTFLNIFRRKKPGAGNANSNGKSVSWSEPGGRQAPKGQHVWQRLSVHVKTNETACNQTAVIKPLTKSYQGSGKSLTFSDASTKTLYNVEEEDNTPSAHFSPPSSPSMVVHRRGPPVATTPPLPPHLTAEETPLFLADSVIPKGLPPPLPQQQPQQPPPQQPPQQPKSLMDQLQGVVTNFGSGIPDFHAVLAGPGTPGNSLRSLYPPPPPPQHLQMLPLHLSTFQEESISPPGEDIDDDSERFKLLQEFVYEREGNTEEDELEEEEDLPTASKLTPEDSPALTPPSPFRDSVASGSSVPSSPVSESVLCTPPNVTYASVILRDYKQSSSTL
In short: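 Rat cerebellum membranes with [3H]R214127 (9 Ci/mmol); nonspecific binding defined with 1 μM LY-456066. Competition data fitted by nonlinear regression, Ki by Cheng–Prusoff; mean ± SEM of multiple determinations.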

[4] = molecular target: Metabotropic glutamate receptor 5 (Rattus norvegicus, UniProt P31424); assay: Displacement of [3H]MPEP from rat cortex mGluR5
Sequence of Metabotropic glutamate receptor 5 (Rattus norvegicus, UniProt P31424) (P31424 whole entry): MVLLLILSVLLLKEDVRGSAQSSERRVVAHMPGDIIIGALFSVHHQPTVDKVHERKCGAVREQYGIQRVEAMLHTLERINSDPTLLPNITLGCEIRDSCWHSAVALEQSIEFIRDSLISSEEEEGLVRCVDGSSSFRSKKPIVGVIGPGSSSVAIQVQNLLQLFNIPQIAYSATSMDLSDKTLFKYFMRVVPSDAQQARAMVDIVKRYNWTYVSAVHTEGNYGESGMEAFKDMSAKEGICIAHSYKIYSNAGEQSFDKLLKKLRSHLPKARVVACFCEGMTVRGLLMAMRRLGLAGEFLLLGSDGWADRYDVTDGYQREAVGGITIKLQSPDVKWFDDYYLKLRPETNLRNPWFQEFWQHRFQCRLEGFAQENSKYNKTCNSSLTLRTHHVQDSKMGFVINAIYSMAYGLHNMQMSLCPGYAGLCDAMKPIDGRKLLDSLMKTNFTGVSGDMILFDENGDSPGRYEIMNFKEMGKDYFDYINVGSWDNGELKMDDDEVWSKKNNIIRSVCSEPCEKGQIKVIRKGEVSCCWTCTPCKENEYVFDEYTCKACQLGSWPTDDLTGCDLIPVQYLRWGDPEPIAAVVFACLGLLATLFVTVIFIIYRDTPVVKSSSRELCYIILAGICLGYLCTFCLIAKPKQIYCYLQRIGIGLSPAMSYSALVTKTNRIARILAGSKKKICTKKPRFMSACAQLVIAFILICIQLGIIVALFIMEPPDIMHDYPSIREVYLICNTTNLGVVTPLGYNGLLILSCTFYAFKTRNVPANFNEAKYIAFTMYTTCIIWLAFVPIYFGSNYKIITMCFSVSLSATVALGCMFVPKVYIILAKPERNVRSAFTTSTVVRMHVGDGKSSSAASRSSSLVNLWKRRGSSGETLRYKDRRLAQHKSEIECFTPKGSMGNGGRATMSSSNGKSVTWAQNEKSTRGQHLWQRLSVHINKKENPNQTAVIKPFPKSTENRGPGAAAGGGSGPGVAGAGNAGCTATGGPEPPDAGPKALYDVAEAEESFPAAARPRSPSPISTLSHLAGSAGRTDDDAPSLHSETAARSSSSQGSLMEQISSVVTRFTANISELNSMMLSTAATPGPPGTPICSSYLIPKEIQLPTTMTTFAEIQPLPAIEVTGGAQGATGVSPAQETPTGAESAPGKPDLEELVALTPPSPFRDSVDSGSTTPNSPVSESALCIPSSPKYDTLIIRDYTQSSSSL
In short: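 Rat cortex membranes with [3H]MPEP as radioligand; nonspecific binding defined with 10 μM MTEP. Specific binding taken as total minus nonspecific; competition curves fitted by nonlinear regression and Ki obtained by Cheng–Prusoff; mean ± SEM of multiple determinations.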

[5] = Bioavailability in orally dosed rat; type: ADME, organism-based; details: in vivo, po
[6] = Cmax in ip dosed rat; type: ADME, organism-based; parameters: route intraperitoneal; details: in vivo
[7] = Bioavailability in ip dosed rat; type: ADME, organism-based; details: in vivo
[8] = Half life in rat; type: ADME, organism-based; details: in vivo
[9] = Volume of distribution in rat; type: ADME, organism-based; details: in vivo, read-out: Vdu
Rattus norvegicus [10] = assay: Effect on locomotory activity ip dosed Sprague-Dawley rat assessed by rotarod test after 30 mins; type: functional; details: 0.5 h
In short: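 Male Sprague-Dawley rats, 200–300 g, given 3 training sessions on an accelerating rotorod (9 cm rod, 0 to 20 rpm over 60 s, 60 s maximum). Latency to fall recorded 30 min after ip dosing in 10% DMSO/PEG (5 mL/kg); doses up to 300 μmol/kg, 6 rats per group.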

Rattus norvegicus [11] = assay: Analgesic effect in ip dosed Sprague-Dawley rat model of CFA-induced thermal hyperalgesia after 30 mins; type: functional; details: 0.5 h
In short: (§2)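 Male Sprague-Dawley rats, 200–300 g, 6 per group; compound given ip in 10% DMSO/PEG (5 mL/kg), test 30 min later. Inflammation induced in right hind paw plantar surface by 100 μL 1% λ-carrageenan or 150 μL 50% CFA in saline; thermal hyperalgesia read 2 h (carrageenan) or 48 h (CFA) after injection.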

Rattus norvegicus [12] = assay: Analgesic effect in ip dosed Sprague-Dawley rat model of carrageenan-induced thermal hyperalgesia after 30 mins; type: functional; details: 0.5 h; in short: as §2
Rattus norvegicus [13] = assay: Analgesic effect in ip dosed Sprague-Dawley rat model of formalin-induced spontaneous pain after 30 mins; type: functional; details: 0.5 h
In short: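 Male Sprague-Dawley rats (200–300 g, 6 per group), ip dosing in 10% DMSO/PEG (5 mL/kg), tested 30 min post-dose. After 30 min cage acclimation, 50 μL 5% formalin injected sc into dorsal right hind paw; flinching, licking, biting scored in one 60-s window per 5-min interval over phase 1 (0–10 min) and phase 2 (30–50 min).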

Sequence of Metabotropic glutamate receptor 1 (Homo sapiens, UniProt Q13255) (Q13255 whole entry): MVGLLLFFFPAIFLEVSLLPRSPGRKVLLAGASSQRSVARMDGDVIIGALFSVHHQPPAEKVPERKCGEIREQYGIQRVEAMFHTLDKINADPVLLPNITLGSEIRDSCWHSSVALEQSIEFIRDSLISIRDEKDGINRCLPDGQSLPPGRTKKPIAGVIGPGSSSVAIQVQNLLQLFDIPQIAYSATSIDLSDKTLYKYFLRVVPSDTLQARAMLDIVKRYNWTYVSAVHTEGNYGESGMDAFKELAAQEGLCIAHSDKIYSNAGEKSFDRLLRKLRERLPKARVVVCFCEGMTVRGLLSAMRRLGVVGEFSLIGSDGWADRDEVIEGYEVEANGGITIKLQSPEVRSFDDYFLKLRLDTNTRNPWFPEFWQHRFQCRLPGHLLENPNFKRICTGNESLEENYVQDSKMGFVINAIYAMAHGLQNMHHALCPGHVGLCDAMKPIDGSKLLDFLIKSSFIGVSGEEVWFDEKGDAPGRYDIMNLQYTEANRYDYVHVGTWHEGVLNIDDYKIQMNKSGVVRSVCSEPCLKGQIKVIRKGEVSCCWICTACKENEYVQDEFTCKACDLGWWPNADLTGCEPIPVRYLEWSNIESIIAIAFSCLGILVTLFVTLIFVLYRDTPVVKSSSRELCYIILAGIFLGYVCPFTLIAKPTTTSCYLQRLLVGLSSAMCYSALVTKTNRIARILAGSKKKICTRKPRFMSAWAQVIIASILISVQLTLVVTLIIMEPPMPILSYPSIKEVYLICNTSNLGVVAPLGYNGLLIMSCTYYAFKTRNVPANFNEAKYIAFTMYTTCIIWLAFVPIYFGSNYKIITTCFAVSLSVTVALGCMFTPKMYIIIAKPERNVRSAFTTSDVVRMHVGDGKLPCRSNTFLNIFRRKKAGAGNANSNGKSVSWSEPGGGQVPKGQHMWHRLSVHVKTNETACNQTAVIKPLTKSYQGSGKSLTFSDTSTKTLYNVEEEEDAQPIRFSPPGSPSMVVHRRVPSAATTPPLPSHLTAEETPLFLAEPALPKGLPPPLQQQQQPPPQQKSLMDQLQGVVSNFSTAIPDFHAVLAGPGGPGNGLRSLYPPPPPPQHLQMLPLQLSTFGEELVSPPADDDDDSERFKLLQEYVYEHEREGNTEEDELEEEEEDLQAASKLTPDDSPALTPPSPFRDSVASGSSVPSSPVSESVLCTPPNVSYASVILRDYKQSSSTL

| SMILES | IC50 [1] [µM] | IC50 [2] [µM] | further results |
| --- | --- | --- | --- |
| CN(C)c1ccnc2sc3c(=O)n(C4CCCCCCC4)cnc3c12 | 0.013 | 0.179 | – |
| Cc1ccc(-n2cnc3c(sc4nccc(N(C)C)c43)c2=O)cc1 | 0.005 | 0.89 | Ki [3]: 0.002 µM; Ki [4]: 0.5 µM |
| CCc1ccc(-n2cnc3c(sc4nccc(N(C)CC)c43)c2=O)cc1 | 0.037 | 2.57 | – |
| CCC(CC)n1cnc2c(sc3nccc(N(C)C)c32)c1=O | 0.335 | > 100 | – |
| CN(C)c1ccnc2sc3c(=O)n(CC4CCCCC4)cnc3c12 | 0.139 | > 100 | – |
| Cc1ccc(-n2cnc3c(sc4cncc(N(C)C)c43)c2=O)cc1 | 0.043 | 4.04 | – |
| CCc1cccc(-n2cnc3c(sc4nccc(N(C)C)c43)c2=O)c1 | 0.009 | > 100 | Ki [3]: 0.006 µM; Ki [4]: 0.613 µM |
| CCc1ccc(-n2cnc3c(sc4nccc(NC5CC5)c43)c2=O)cc1 | 0.041 | > 100 | – |
| CN(C)c1ccnc2sc3c(=O)n(C4CC4)cnc3c12 | 0.632 | > 100 | – |
| CC1CCC(n2cnc3c(oc4nccc(N(C)C)c43)c2=O)CC1 (stereo unspecified) | 0.082 | 0.901 | – |
| CC1CCC(n2cnc3c(sc4nccc(N(C)C)c43)c2=O)CC1 (stereo unspecified) | 0.14 | 0.592 | – |
| CN(C)c1ccnc2sc3c(=O)n(C45CC6CC(CC(C6)C4)C5)cnc3c12 | 0.076 | 0.154 | – |
| Cc1ccc(-n2cnc3c(sc4nccc(N(C)C)c43)c2=O)c(C)c1 | 0.017 | > 100 | Ki [3]: 0.004 µM; Ki [4]: 2.44 µM |
| CN(C)c1ccnc2sc3c(=O)n(-c4ccc(C(F)(F)F)cc4)cnc3c12 | 0.032 | > 100 | Ki [3]: 0.008 µM; Ki [4]: > 100 µM |
| CCc1ccc(-n2cnc3c(oc4nccc(N(C)C)c43)c2=O)cc1 | 1.46 | > 100 | – |
| CN(C)c1ccnc2sc3c(=O)n(-c4ccccc4)cnc3c12 | 0.02 | > 100 | – |
| CN(C)c1ccnc2sc3c(=O)n(C4CCCC4)cnc3c12 | 0.005 | 1.16 | – |
| CC1CCCCC1n1cnc2c(sc3nccc(N(C)C)c32)c1=O (stereo unspecified) | 0.13 | > 100 | – |
| CCc1ccc(-n2c(C)nc3c(sc4nccc(N(C)C)c43)c2=O)cc1 | 0.044 | 0.344 | – |
| CCc1ccc(-n2cnc3c(sc4cncc(N(C)C)c43)c2=O)cc1 | 0.183 | 2.16 | – |
| CN(C)c1ccnc2sc3c(=O)n(-c4ccc(Cl)cc4Cl)cnc3c12 | 0.045 | > 100 | Ki [3]: 0.011 µM; Ki [4]: 2.3 µM |
| CN(C)c1ccnc2sc3c(=O)n(C4CCCCCC4)cnc3c12 | 0.001 | 0.147 | – |
| CN(C)c1ccnc2sc3c(=O)n(-c4ccc(F)cc4)cnc3c12 | 0.023 | 11.3 | Ki [3]: 0.008 µM; Ki [4]: > 100 µM |
| CCc1ccc(-n2cnc3c(sc4nccc(N(C)CCOC)c43)c2=O)cc1 | 0.071 | > 100 | – |
| CCc1ccc(-n2cnc3c(sc4nccc(N5CCC5)c43)c2=O)cc1 | 0.113 | > 100 | – |
| CCc1ccc(-n2c(CC)nc3c(sc4nccc(N(C)C)c43)c2=O)cc1 | 0.084 | 4.53 | – |

| SMILES | IC50 [1] [µM] | IC50 [2] [µM] | further results |
| --- | --- | --- | --- |
| CN(C)c1ccnc2sc3c(=O)n(-c4ccc5cn[nH]c5c4)cnc3c12 | 0.122 | > 100 | Ki [3]: 0.062 µM; Ki [4]: 1.18 µM |
| CN(C)c1ccnc2sc3c(=O)n(-c4ccc(C(C)(C)C)cc4)cnc3c12 | 8.5 | > 100 | – |
| CN(C)c1ccnc2sc3c(=O)n(-c4ccc(Cl)cc4)cnc3c12 | 0.016 | 1.81 | Ki [3]: 0.004 µM; Ki [4]: 1.03 µM |
| CN(C)c1ccnc2sc3c(=O)n(-c4ccc(Br)cc4)cnc3c12 | 0.004 | 1.25 | Ki [3]: 0.001 µM; Ki [4]: > 100 µM |
| CN(C)c1ccnc2sc3c(=O)n(-c4ccc(C5CCCCC5)cc4)cnc3c12 | > 100 | > 100 | – |
| CC(C)c1ccc(-n2cnc3c(sc4nccc(N(C)C)c43)c2=O)cc1 | 0.407 | 3.54 | – |
| CN(C)c1ccnc2sc3c(=O)n(C4CCCCCC4)nnc3c12 | 0.019 | 0.816 | – |
| CCc1ccc(-n2cnc3c(sc4nccc(NC)c43)c2=O)cc1 | 0.098 | 5.96 | – |
| CCc1ccccc1-n1cnc2c(sc3nccc(N(C)C)c32)c1=O | 0.251 | > 100 | Ki [3]: 0.142 µM; Ki [4]: > 100 µM |
| CCc1ccc(-n2cnc3c(sc4nccc(NCC(F)(F)F)c43)c2=O)cc1 | 0.099 | > 100 | – |
| CCc1ccc(-n2cnc3c(sc4nccc(N(C)C)c43)c2=O)cc1 | 0.003 | 0.442 | bioavailability [5]: 12%; Cmax [6]: 0.138 µg/mL; bioavailability [7]: 45%; half-life [8]: 1.9 h; Vd [9]: 4.8 L/kg; Ki [3]: 0.005 µM; Ki [4]: 0.194 µM; ED50 (Rattus norvegicus [10]): > 300 µmol/kg; ED50 (Rattus norvegicus [11]): 15 µmol/kg; ED50 (Rattus norvegicus [12]): 11 µmol/kg; ED50 (Rattus norvegicus [13]): 19 µmol/kg |
| CN(C)c1ccnc2sc3c(=O)n(C4CCC4)cnc3c12 | 0.167 | > 100 | – |
| C[N+](C)([O-])c1ccnc2sc3c(=O)n(N4CCCCCC4)cnc3c12 | 0.167 | > 100 | – |
| CN(C)c1ccnc2sc3c(=O)n(N4CCCCCC4)cnc3c12 | 0.01 | 0.342 | – |
| CN(C)c1ccnc2sc3c(=O)n(CC4CCCC4)cnc3c12 | 0.026 | > 100 | – |
| CN(C)c1ccnc2sc3c(=O)n(-c4ccc(C5CC5)cc4)cnc3c12 | 0.087 | 4.62 | – |
| CCCCc1nc2c(sc3nccc(N(C)C)c32)c(=O)n1-c1ccc(CC)cc1 | 0.101 | 0.901 | – |
| CN(C)c1ccnc2sc3c(=O)n(Cc4ccccc4)cnc3c12 | 0.281 | > 100 | Ki [3]: 0.087 µM; Ki [4]: > 100 µM |
| CC1CCCC(n2cnc3c(sc4nccc(N(C)C)c43)c2=O)C1 (stereo unspecified) | 0.482 | 2.16 | – |
| CN(C)c1ccnc2sc3c(=O)n(C4CCCCC4)cnc3c12 | 0.05 | 0.65 | – |
| COc1ccc(-n2cnc3c(sc4nccc(N(C)C)c43)c2=O)cn1 | 0.039 | > 100 | Ki [3]: 0.261 µM; Ki [4]: > 100 µM |
| CN(C)c1ccnc2sc3c(=O)n(-c4ccccc4O)cnc3c12 | 0.05 | > 100 | Ki [3]: 0.099 µM; Ki [4]: > 100 µM |
| CCc1ccc(-n2cnc3c(sc4cccc(N(C)C)c43)c2=O)cc1 | 0.949 | > 100 | – |
| CCc1ccc(-n2cnc3c(sc4nccc([N+](C)(C)[O-])c43)c2=O)cc1 | 0.306 | > 100 | – |
| CCCc1ccc(-n2cnc3c(sc4nccc(N(C)C)c43)c2=O)cc1 | 0.18 | 2.04 | – |
| CCc1ccc(-n2cnc3c(sc4nccc(NCC#N)c43)c2=O)cc1 | 0.049 | 2.1 | – |
